Measurements: ChEMBL document CHEMBL1129507, “Betulinic acid derivatives: a new class of human immunodeficiency virus type 1 specific inhibitors with a new mode of action” (J Med Chem, 1996)

Experiments:
CCRF-CEM [1] = assay: Ability to inhibit the cytopathic effect induced by HIV-1 infection in CEM T-lymphoblastoid tumor cell line; NA=not active.; type: functional, cell-based, Homo sapiens
Outline: (§1)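 CEM 4 cells in RPMI 1640 with 10% heat-inactivated FCS, penicillin, streptomycin, glutamine and polybrene (2 µg/mL), 37 °C, 5% CO2. Compound dilutions or PBS preincubated with cells for 1 h, then infected with HIV-1 IIIB/LAI (100-200 CCID50) and cultured ≥5 days. Mock-infected parallel cultures for cytotoxicity. Absorbance read at 540 nm; IC50 for 50% protection against cytopathogenicity, mean of ≥2 experiments.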

MT4 [2] = assay: Ability to inhibit the cytopathic effect induced by HIV-1 infection in MT-4 cells; NA=not active.; type: functional, cell-based, Homo sapiens
Outline: (§2)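 MT-4 cells infected with HIV-1 strain IIIB/LAI. Protection from virus-induced cytopathogenicity measured by the MTT method. IC50 is the concentration giving 50% protection, mean of at least two experiments.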

MT4 [3] = assay: Ability to inhibit the cytopathic effect induced by HIV-1 infection in MT-4 cells; type: functional, cell-based; conditions: Homo sapiens; outline: as §2
CCRF-CEM [4] = assay: Ability to inhibit the cytopathic effect induced by HIV-1 infection in CEM T-lymphoblastoid tumor cell line; type: functional, cell-based; conditions: Homo sapiens; outline: as §1

Compound	IC50 (CCRF-CEM [1])	IC50 (CCRF-CEM [4]) [nM]	IC50 (MT4 [2])	IC50 (MT4 [3]) [nM]
C=C(C)[C@@H]1CC[C@]2(C(=O)N(C)CCCCCCCCCCC(=O)O)CC[C@]3(C)[C@H](CCC4[C@@]5(C)CC[C@H](O)C(C)(C)[C@@H]5CC[C@]43C)[C@@H]12 (stereo partly specified)	Not Active	–	Not Active	–
C=C(CSCCO)[C@@H]1CC[C@]2(C(=O)NCCCCCCCCCCC(=O)O)CC[C@]3(C)[C@H](CCC4[C@@]5(C)CC[C@H](O)C(C)(C)[C@@H]5CC[C@]43C)[C@@H]12 (stereo partly specified)	–	290	–	270
C=C(C)[C@@H]1CC[C@]2(CNCCCCCCCCCCC(=O)O)CC[C@]3(C)[C@H](CCC4[C@@]5(C)CC[C@H](O)C(C)(C)[C@@H]5CC[C@]43C)[C@@H]12 (stereo partly specified)	Not Active	–	–	–
C=C(CSCCN(CC)CC)[C@@H]1CC[C@]2(C(=O)NCCCCCCCCCCC(=O)O)CC[C@]3(C)[C@H](CCC4[C@@]5(C)CC[C@H](O)C(C)(C)[C@@H]5CC[C@]43C)[C@@H]12 (stereo partly specified)	–	1000	–	630
C=C(CSc1ccc(F)cc1)[C@@H]1CC[C@]2(C(=O)NCCCCCCCCCCC(=O)O)CC[C@]3(C)[C@H](CCC4[C@@]5(C)CC[C@H](O)C(C)(C)[C@@H]5CC[C@]43C)[C@@H]12 (stereo partly specified)	–	2000	–	1370
C=C(C)[C@@H]1CC[C@]2(NC(=O)NCCCCCCCCCC(=O)O)CC[C@]3(C)[C@H](CCC4[C@@]5(C)CC[C@H](O)C(C)(C)[C@@H]5CC[C@]43C)[C@@H]12 (stereo partly specified)	Not Active	–	Not Active	–
C=C(CNCCO)[C@@H]1CC[C@]2(C(=O)NCCCCCCCCCCC(=O)O)CC[C@]3(C)[C@H](CCC4[C@@]5(C)CC[C@H](O)C(C)(C)[C@@H]5CC[C@]43C)[C@@H]12 (stereo partly specified)	–	5750	–	2000
C=C(C)[C@@H]1CC[C@]2(C(=O)OCCCCCCCCCCC(=O)O)CC[C@]3(C)[C@H](CCC4[C@@]5(C)CC[C@H](O)C(C)(C)[C@@H]5CC[C@]43C)[C@@H]12 (stereo partly specified)	Not Active	–	Not Active	–
C=C(CNCC(=O)O)[C@@H]1CC[C@]2(C(=O)NCCCCCCCCCCC(=O)O)CC[C@]3(C)[C@H](CCC4[C@@]5(C)CC[C@H](O)C(C)(C)[C@@H]5CC[C@]43C)[C@@H]12 (stereo partly specified)	Not Active	–	–	–
C=C(CSCC(=O)O)[C@@H]1CC[C@]2(C(=O)NCCCCCCCCCCC(=O)O)CC[C@]3(C)[C@H](CCC4[C@@]5(C)CC[C@H](O)C(C)(C)[C@@H]5CC[C@]43C)[C@@H]12 (stereo partly specified)	Not Active	–	–	1610
CC(C)[C@@H]1CC[C@]2(C(=O)NCCCCCCCCCCC(=O)O)CC[C@]3(C)C(CC[C@@H]4[C@@]5(C)CCC(O)C(C)(C)C5CC[C@]43C)C12 (stereo partly specified)	–	1500	–	580
C=C(C)[C@@H]1CC[C@]2(NC(=O)CCCCCCCCCCC(=O)O)CC[C@]3(C)[C@H](CCC4[C@@]5(C)CC[C@H](O)C(C)(C)[C@@H]5CC[C@]43C)[C@@H]12 (stereo partly specified)	Not Active	–	Not Active	–
C=C(CN1CCCC1)[C@@H]1CC[C@]2(C(=O)NCCCCCCCCCCC(=O)O)CC[C@]3(C)[C@H](CCC4[C@@]5(C)CC[C@H](O)C(C)(C)[C@@H]5CC[C@]43C)[C@@H]12 (stereo partly specified)	–	1000	–	420

Further lines, with some results ahead:

IC50 (CCRF-CEM [1])	IC50 (CCRF-CEM [4]) [nM]	Compound	IC50 (MT4 [2])	IC50 (MT4 [3]) [nM]
–	230	C=C(C)[C@@H]1CC[C@]2(C(=O)NCCCCCCCCCCC(=O)O)CC[C@]3(C)[C@H](CCC4[C@@]5(C)CC[C@H](O)C(C)(C)[C@@H]5CC[C@]43C)[C@@H]12 (stereo partly specified)	–	440
Not Active	–	C=C(C)[C@@H]1CC[C@]2(C(=O)NCCCCCCCCCCC(=O)O)CC[C@]3(C)C(CCC4[C@@]5(C)CC(O)C(O)C(C)(C)C5CC[C@]43C)C12 (stereo partly specified)	–	–
–	1800	C=C(C)[C@@H]1CC[C@]2(C(=O)NCCCCCCCCCCC(=O)O)CC[C@]3(C)C(CC[C@@H]4[C@@]5(C)CC=CC(C)(C)C5CC[C@]43C)C12 (stereo partly specified)	–	2600
Not Active	–	C=C(CN)[C@@H]1CC[C@]2(C(=O)NCCCCCCCCCCC(=O)O)CC[C@]3(C)[C@H](CCC4[C@@]5(C)CC[C@H](O)C(C)(C)[C@@H]5CC[C@]43C)[C@@H]12 (stereo partly specified)	–	–
–	1200	C=C(C)[C@@H]1CC[C@]2(C(=O)NCCCCCCCCCCC(=O)O)CC[C@]3(C)[C@H](CCC4[C@@]5(C)CCC(=O)C(C)(C)[C@@H]5CC[C@]43C)[C@@H]12 (stereo partly specified)	–	330
Not Active	–	C=C(C)[C@@H]1CC[C@]2(C(=O)NCCCCCCCCCCC(=O)O)CC[C@]3(C)[C@H](CCC4[C@@]5(C)CCCC(C)(C)[C@@H]5CC[C@]43C)[C@@H]12 (stereo partly specified)	–	–
–	12000	CC(=O)[C@@H]1CC[C@]2(C(=O)NCCCCCCCCCCC(=O)O)CC[C@]3(C)C(CCC4[C@@]5(C)CCC(O)C(C)(C)C5CC[C@]43C)C12 (stereo partly specified)	–	–
–	1250	C=C(CNC(C)=O)[C@@H]1CC[C@]2(C(=O)NCCCCCCCCCCC(=O)O)CC[C@]3(C)[C@H](CCC4[C@@]5(C)CC[C@H](O)C(C)(C)[C@@H]5CC[C@]43C)[C@@H]12 (stereo partly specified)	–	260
Not Active	–	C=C(C)[C@@H]1CC[C@]2(C(=O)NCCCCCCCCCCC(=O)O)CC[C@]3(C)[C@H](CCC4[C@@]5(C)CC[C@H](OC)C(C)(C)[C@@H]5CC[C@]43C)[C@@H]12 (stereo partly specified)	Not Active	–
–	200	C=C(CO)[C@@H]1CC[C@]2(C(=O)NCCCCCCCCCCC(=O)O)CC[C@]3(C)[C@H](CCC4[C@@]5(C)CC[C@H](O)C(C)(C)[C@@H]5CC[C@]43C)[C@@H]12 (stereo partly specified)	–	380
–	50000	CC1(C)C(O)CC[C@@]2(C)C1CC[C@]1(C)C2CCC2C3[C@H](C(=O)O)CC[C@]3(C(=O)NCCCCCCCCCCC(=O)O)CC[C@]21C (stereo partly specified)	–	9000
–	3000	C=C(C)[C@@H]1CC[C@]2(C(=O)NCCCCCCCCCCC(=O)O)CC[C@]3(C)C(CC[C@@H]4[C@@]5(C)C=C(O)C(=O)C(C)(C)C5CC[C@]43C)C12 (stereo partly specified)	–	–
Not Active	–	C=C(C)[C@@H]1CC[C@]2(C(=O)NCCCCCCCCCCC(=O)O)CC[C@]3(C)[C@H](CCC4[C@@]5(C)CC[C@H](N)C(C)(C)[C@@H]5CC[C@]43C)[C@@H]12 (stereo partly specified)	–	–
–	3000	C=C(C)[C@@H]1CC[C@]2(C(=O)NCCCCCCCCCCC(=O)O)CC[C@]3(C)[C@H](CCC4[C@@]5(C)CC[C@@H](O)C(C)(C)[C@@H]5CC[C@]43C)[C@@H]12 (stereo partly specified)	–	2520
